Source: ChEMBL document CHEMBL2150951, “Studies on the antimicrobial properties of N-acylated ciprofloxacins” (2012)
≈ marks a conversion by molar mass, not a printed value. Calls of active or inactive are those of the source. No cut-off for these calls is given here.

Experiments:
Staphylococcus aureus [1] = test: Antibacterial activity against methicillin-resistant Staphylococcus aureus isolate CBD 635 at 50 ug per disc by Kirby-Bauer disc diffusion assay; assay type: functional; conditions: read-out: DIZ
How it was run: (§1)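 Kirby-Bauer disk diffusion with 50 µg compound per 6 mm paper disk. Organisms were grown and plated by an earlier method. The zone-of-inhibition diameter was recorded to the nearest mm and averaged over three independent experiments. No zone was reported as 6 mm, the disk diameter.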

Staphylococcus aureus [2] = test: Antibacterial activity against methicillin-resistant Staphylococcus aureus isolate CBD 635; assay type: functional
How it was run: (§2)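 MIC against S. aureus strains was run by an earlier published procedure, tested in triplicate. Values were averaged and expressed as µg/ml of compound.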

Staphylococcus aureus [3] = test: Antibacterial activity against methicillin-susceptible Staphylococcus aureus SH1000; assay type: functional
How it was run: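 MIC in µg/ml, tested in triplicate and averaged, with ciprofloxacin as positive control.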

Staphylococcus aureus [4] = test: Antibacterial activity against methicillin-resistant Staphylococcus aureus ATCC 43300; assay type: functional; how it was run: as §2
Bacillus anthracis = test: Antibacterial activity against Bacillus anthracis sterne at 50 ug per disc by Kirby-Bauer disc diffusion assay; assay type: functional; conditions: read-out: DIZ; how it was run: as §1
Enterococcus faecalis = test: Antibacterial activity against Enterococcus faecalis DS16 at 50 ug per disc by Kirby-Bauer disc diffusion assay; assay type: functional; conditions: read-out: DIZ
How it was run: (§3)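 Disks carried 50 µg of compound. Zone diameter was measured to the nearest mm and averaged over three independent experiments. A value of 6 mm, the disk diameter, was recorded where no inhibition was seen.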

[5] = Antibacterial activity against Bartonella henselae ATCC 49882 at 20 ug per disc after 7 days by Kirby-Bauer disc diffusion assay; assay type: functional, Bartonella henselae str. Houston-1; conditions: ATCC 49882, 168 h, read-out: DIZ
How it was run: (§4)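 Each paper disk was loaded with 20 µl of a 1 mg/ml solution, dried for 20 min and stored desiccated at 4 °C. Growth from 4-day plates was suspended in heart infusion broth to McFarland 2.0 and swabbed onto chocolate agar (heart infusion agar base with 5% bovine hemoglobin). Plates were incubated 1 week at 37 °C in 5% CO2. Zone diameter was read to the nearest mm, in triplicate and averaged.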

Bartonella quintana = test: Antibacterial activity against Bartonella quintana ATCC VR358 at 20 ug per disc after 7 days by Kirby-Bauer disc diffusion assay; assay type: functional; conditions: ATCC VR358, 168 h, read-out: DIZ; how it was run: as §4
Bartonella elizabethae = test: Antibacterial activity against Bartonella elizabethae F9251 at 20 ug per disc after 7 days by Kirby-Bauer disc diffusion assay; assay type: functional; conditions: F9251, 168 h, read-out: DIZ; how it was run: as §4
Bartonella vinsonii = test: Antibacterial activity against Bartonella vinsonii ATCC VR152 at 20 ug per disc after 7 days by Kirby-Bauer disc diffusion assay; assay type: functional; conditions: ATCC VR152, 168 h, read-out: DIZ; how it was run: as §4
[6] = Antibacterial activity against Bartonella henselae ATCC 49882 after 7 days by agar dilution method; assay type: functional, Bartonella henselae str. Houston-1; conditions: ATCC 49882, 168 h
How it was run: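 Agar dilution on chocolate agar containing compound at 10.0, 1.0 and 0.1 µg/ml, with 2-fold steps at and below 1.0 µg/ml for compounds active there. Controls were DMSO-only and drug-free plates. 25 µl of a McFarland 2.0 suspension in heart infusion broth was spotted and incubated 7 days at 37 °C in 5% CO2. Growth was scored +/− on duplicate plates; triplicate results were averaged.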

Escherichia coli [7] = test: Antibacterial activity against Escherichia coli DH5alpha at 50 ug per disc by Kirby-Bauer disc diffusion assay; assay type: functional; conditions: DH5[alpha], read-out: DIZ; how it was run: as §3
Escherichia coli [8] = test: Inhibition of Escherichia coli DNA gyrase-mediated formation of supercoiled form of pUC19 at 1 to 100 ug/mL by gel electrophoresis
How it was run: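 Relaxed circular pUC19 was incubated with purified E. coli DNA gyrase and compound for 1 h at 37 °C. Relaxed and supercoiled DNA were resolved and quantified by gel electrophoresis.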

[9] = Antibacterial activity against Bartonella henselae Houston-1 infected in human HMEC1 cells assessed as intracellular bacterial load at 1 ug/mL incubated for 96 hrs followed by compound washout measured after 7 days relative to control; assay type: functional, Bartonella henselae str. Houston-1
How it was run: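 HMEC-1 cells grown in MCDB131 with 10% FBS, EGF and hydrocortisone were infected with B. henselae Houston-1 at MOI 100 for 4 h. Extracellular bacteria were killed with gentamicin (200 µg/ml, 1 h), then compound was added at 0.1 or 1.0 µg/ml for 96 h. After washing, cells were lysed with 0.1% saponin and lysates plated on chocolate agar for 7 days. CFU are given as a percentage of the media-only control.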

Bartonella henselae = test: Antibacterial activity against Bartonella henselae infected in african green monkey Vero cells by immunofluorescence staining; assay type: functional
Staphylococcus aureus [10] = test: Antibacterial activity against methicillin-susceptible Staphylococcus aureus SH1000 at 2.5 fold MIC by serial dilution method; assay type: functional
How it was run: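 Tryptic soy agar contained compound at 1x, 1.5x, 2.0x or 2.5x the measured MSSA MIC. Cells from 1 ml of an overnight MSSA broth culture were pelleted, resuspended in 100 µl TSB and spread with glass beads. Inoculum cfu was counted by serial dilution onto drug-free agar. Total colonies from at least 3 replicates are reported; frequency is colonies divided by total inoculum.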

Structure (SMILES) | zone of inhibition at 50 µg/disc (Staphylococcus aureus [1]) [mm] | MIC (Staphylococcus aureus [2]) [µg/mL] | MIC (Staphylococcus aureus [3]) [µg/mL] | MIC (Staphylococcus aureus [4]) [µg/mL] | zone of inhibition at 50 µg/disc (Bacillus anthracis) [mm] | zone of inhibition at 50 µg/disc (Enterococcus faecalis) [mm] | zone of inhibition at 20 µg/disc [5] [mm] | zone of inhibition at 20 µg/disc (Bartonella quintana) [mm] | zone of inhibition at 20 µg/disc (Bartonella elizabethae) [mm] | zone of inhibition at 20 µg/disc (Bartonella vinsonii) [mm] | MIC [6] [µg/mL] | zone of inhibition at 50 µg/disc (Escherichia coli [7]) [mm] | gyrase inhibition (active/inactive) (Escherichia coli [8]) | Activity [9] | MIC (Bartonella henselae) [µg/mL] | CFU/ml (Staphylococcus aureus [10])
CCCC(CCC)C(=O)N1CCN(c2cc3c(cc2F)c(=O)c(C(=O)O)cn3C2CC2)CC1 | 6 | > 100 | 10 (≈ 21.9 µM) | > 100 | 72 | 26 | 14 | 6 | 6 | 6 | 5 (≈ 10.9 µM) | 6 | – | – | – | –
CC(C)(C)C(=O)N1CCN(c2cc3c(cc2F)c(=O)c(C(=O)O)cn3C2CC2)CC1 | 22 | > 100 | 7.5 (≈ 18.1 µM) | > 100 | 80 | 44 | 40 | 33 | 36 | 36 | – | 51 | Active | – | – | –
CCCC(=O)N1CCN(c2cc3c(cc2F)c(=O)c(C(=O)O)cn3C2CC2)CC1 | 6 | > 100 | > 100 | > 100 | 86 | 40 | 34 | 29 | 42 | 44 | 0.5 (≈ 1.25 µM) | 48 | – | <=10% | – | –
CCC(CC)C(=O)N1CCN(c2cc3c(cc2F)c(=O)c(C(=O)O)cn3C2CC2)CC1 | 30 | > 100 | > 100 | 1 (≈ 2.33 µM) | 81 | 22 | 33 | 17 | 26 | 25 | 5 (≈ 11.6 µM) | 39 | – | – | – | –
C[C@@H]1CN(c2c(F)c(N)c3c(=O)c(C(=O)O)cn(C4CC4)c3c2F)C[C@H](C)N1 [SPARFLOXACIN] | – | – | – | – | – | – | – | – | – | – | – | – | – | – | 6.4 (≈ 16.3 µM) | –
CCCCCCCCC(=O)N1CCN(c2cc3c(cc2F)c(=O)c(C(=O)O)cn3C2CC2)CC1 | 22 | > 100 | 10 (≈ 21.2 µM) | 10 (≈ 21.2 µM) | 55 | 23 | 6 | 11 | 12 | 14 | 10 (≈ 21.2 µM) | 30 | – | – | – | –
CCC(=O)N1CCN(c2cc3c(cc2F)c(=O)c(C(=O)O)cn3C2CC2)CC1 | 20 | > 100 | 40 (≈ 103 µM) | > 100 | 86 | 46 | 56 | 58 | 57 | 60 | 0.5 (≈ 1.29 µM) | 57 | Active | <=10% | – | 0
CCCCCCC(=O)N1CCN(c2cc3c(cc2F)c(=O)c(C(=O)O)cn3C2CC2)CC1 | 30 | > 100 | 25 (≈ 56.4 µM) | > 100 | 71 | 36 | 28 | 20 | 20 | 22 | 10 (≈ 22.5 µM) | 45 | – | – | – | –
O=C(O)c1cn(C2CC2)c2cc(N3CCNCC3)c(F)cc2c1=O [CIPROFLOXACIN] | 6 | – | 10 (≈ 30.2 µM) | 15 (≈ 45.3 µM) | 42 | 31 | 56 | 6 | 58 | 58 | 0.5 (≈ 1.51 µM) | 43 | – | <=10% | 15.2 (≈ 45.9 µM) | 551
